Test results taken from ChEMBL document CHEMBL1156908, “Characterization of tunable piperidine and piperazine carbamates as inhibitors of endocannabinoid hydrolases” (J Med Chem, 2010).

How the values were obtained:
[1] = target: T1, Fatty-acid amide hydrolase 1 (Mus musculus, UniProt O08914); test: Inhibition of FAAH in mouse brain membrane; type: cell membranes
T1 sequence (O08914 whole entry): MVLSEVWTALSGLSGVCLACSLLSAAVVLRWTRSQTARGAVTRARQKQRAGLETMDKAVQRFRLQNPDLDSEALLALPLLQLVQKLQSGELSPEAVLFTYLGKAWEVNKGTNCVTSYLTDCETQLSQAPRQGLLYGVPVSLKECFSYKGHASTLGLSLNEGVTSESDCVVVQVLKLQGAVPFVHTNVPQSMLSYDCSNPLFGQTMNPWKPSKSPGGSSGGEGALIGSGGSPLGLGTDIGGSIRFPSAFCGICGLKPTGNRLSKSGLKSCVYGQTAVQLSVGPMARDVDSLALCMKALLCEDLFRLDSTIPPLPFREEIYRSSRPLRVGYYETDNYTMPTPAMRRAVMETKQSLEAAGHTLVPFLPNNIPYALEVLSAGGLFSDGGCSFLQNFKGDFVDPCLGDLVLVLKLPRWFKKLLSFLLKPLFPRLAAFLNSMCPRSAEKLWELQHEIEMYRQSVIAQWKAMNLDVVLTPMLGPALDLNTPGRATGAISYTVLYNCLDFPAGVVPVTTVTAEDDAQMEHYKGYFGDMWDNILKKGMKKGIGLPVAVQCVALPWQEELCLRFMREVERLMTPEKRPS
Method in brief: (§1)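 Mouse brain membrane fraction (Dounce homogenized in PBS pH 7.5, 1,400 × g debris spin, 64,000 × g 45 min pellet, resuspended) at 1 mg/ml in PBS. Inhibitor preincubated 30 min at 37°C, then FP-rhodamine 1 μM final for 30 min at 25°C. SDS-PAGE with in-gel fluorescence scanning. IC50 from fitted integrated band intensities, mean of at least triplicates.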

[2] = target: T2, Monoglyceride lipase (Mus musculus, UniProt O35678); test: Inhibition of MAGL in mouse brain membrane; type: cell membranes; method in brief: as §1
T2 sequence (O35678 whole entry): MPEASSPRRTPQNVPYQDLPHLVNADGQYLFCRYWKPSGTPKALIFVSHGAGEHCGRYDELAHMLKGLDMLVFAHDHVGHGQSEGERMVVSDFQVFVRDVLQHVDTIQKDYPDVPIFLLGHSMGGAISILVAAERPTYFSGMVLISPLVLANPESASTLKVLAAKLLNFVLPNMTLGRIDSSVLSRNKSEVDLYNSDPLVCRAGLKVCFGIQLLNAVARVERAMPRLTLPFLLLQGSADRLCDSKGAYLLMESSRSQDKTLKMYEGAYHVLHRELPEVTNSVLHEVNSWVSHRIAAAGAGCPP

[3] = target: T3, Monoacylglycerol lipase ABHD6 (Mus musculus, UniProt Q8R2Y0); test: Inhibition of ABHD6 in mouse brain membrane; type: cell membranes; method in brief: as §1
T3 sequence (Q8R2Y0 whole entry): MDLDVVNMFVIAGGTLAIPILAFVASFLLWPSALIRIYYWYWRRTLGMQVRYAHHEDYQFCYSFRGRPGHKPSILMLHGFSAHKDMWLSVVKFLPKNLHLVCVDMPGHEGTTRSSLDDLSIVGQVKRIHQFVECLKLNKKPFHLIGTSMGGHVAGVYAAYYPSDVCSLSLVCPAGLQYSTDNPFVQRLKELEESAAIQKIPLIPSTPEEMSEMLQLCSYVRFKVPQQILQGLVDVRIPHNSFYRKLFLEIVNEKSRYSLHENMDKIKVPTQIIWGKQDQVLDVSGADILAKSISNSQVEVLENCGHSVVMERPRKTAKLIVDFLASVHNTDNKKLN

[4] = organism: Mus musculus; test: Selectivity ratio of IC50 for mouse FAAH to IC50 for mouse MAGL
Method in brief: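 Competitive ABPP on mouse brain membrane proteome (Dounce-homogenized in PBS pH 7.5, 64,000 × g pellet, resuspended), diluted to 1 mg/ml in PBS. Inhibitor preincubated 30 min at 37°C, then FP-rhodamine 1 μM final for 30 min at 25°C. SDS-PAGE and in-gel fluorescence scanning. IC50s for FAAH and MAGL come from integrated band intensities, means of ≥3 runs; the ratio is taken from these.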

[5] = target: T4, Patatin-like phospholipase domain-containing protein 6 (Mus musculus, UniProt Q3TRM4); test: Inhibition of NTE in mouse brain membrane; type: cell membranes; method in brief: as §1
T4 sequence (Q3TRM4 whole entry): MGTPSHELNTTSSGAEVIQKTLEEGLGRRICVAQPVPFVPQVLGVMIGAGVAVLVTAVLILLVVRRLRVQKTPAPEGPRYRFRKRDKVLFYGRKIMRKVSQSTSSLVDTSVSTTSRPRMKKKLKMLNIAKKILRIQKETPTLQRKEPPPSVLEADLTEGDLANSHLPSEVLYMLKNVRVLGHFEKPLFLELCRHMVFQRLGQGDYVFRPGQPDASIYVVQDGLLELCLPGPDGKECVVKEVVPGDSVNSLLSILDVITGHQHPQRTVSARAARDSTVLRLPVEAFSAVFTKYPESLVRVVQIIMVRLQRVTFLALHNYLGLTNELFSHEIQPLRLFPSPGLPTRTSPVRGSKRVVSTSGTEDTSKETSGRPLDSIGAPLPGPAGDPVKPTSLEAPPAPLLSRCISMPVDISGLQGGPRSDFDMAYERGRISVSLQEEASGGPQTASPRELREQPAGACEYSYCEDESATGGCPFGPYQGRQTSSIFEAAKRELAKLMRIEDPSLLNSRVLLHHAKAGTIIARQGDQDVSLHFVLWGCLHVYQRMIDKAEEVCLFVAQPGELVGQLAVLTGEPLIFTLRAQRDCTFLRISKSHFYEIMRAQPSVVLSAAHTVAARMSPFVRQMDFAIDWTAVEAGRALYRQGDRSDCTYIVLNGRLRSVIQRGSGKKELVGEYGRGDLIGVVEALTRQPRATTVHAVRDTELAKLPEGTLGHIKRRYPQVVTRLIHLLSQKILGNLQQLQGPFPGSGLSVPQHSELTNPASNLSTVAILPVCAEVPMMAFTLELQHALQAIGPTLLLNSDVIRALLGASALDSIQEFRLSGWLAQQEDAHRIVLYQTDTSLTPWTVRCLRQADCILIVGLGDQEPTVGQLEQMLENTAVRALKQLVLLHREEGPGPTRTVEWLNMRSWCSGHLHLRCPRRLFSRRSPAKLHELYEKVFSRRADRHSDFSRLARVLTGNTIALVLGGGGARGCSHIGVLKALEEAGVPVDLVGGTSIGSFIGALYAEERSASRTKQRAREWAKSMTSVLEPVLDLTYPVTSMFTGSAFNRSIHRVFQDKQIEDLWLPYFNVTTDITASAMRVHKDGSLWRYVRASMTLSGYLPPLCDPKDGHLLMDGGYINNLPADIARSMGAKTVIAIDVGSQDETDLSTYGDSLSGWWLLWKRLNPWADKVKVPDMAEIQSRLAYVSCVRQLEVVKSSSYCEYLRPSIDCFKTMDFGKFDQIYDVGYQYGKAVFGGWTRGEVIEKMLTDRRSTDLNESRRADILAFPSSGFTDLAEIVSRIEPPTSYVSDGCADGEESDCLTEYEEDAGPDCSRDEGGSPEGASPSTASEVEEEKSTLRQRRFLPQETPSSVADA

Compound	IC50 [1] [nM]	IC50 [2] [nM]	IC50 [3] [nM]	Ratio IC50 [4]	IC50 [5] [nM]
O=C(Oc1ccc([N+](=O)[O-])cc1)N1CCC(C(O)(c2ccc3ccccc3c2)c2ccc3ccccc3c2)CC1	4690	810	3430	6	–
CN(C(=O)Oc1ccc([N+](=O)[O-])cc1)C(c1ccccc1)c1ccccc1	> 50000	> 50000	> 50000	–	–
CN(C)c1ccc(C(O)(c2ccc(N(C)C)cc2)C2CCN(C(=O)Oc3ccc([N+](=O)[O-])cc3)CC2)cc1	10500	2120	1020	5	–
O=C(Oc1ccc([N+](=O)[O-])cc1)N1CCC2(CC1)OC2(c1ccccc1)c1ccccc1	5850	200	380	29	–
CN(CCC(c1ccccc1)c1ccccc1)C(=O)Oc1ccc([N+](=O)[O-])cc1	> 50000	> 50000	> 50000	–	–
O=C(Oc1ccc([N+](=O)[O-])cc1)N1CCN(Cc2ccc(-c3ccccc3)s2)CC1	40	50	220	–	80
O=C(Oc1ccc([N+](=O)[O-])cc1)N1CCC(C(O)(c2ccc(Cl)cc2)c2ccc(Cl)cc2)CC1	3360	1100	180	3	–
O=C(Oc1ccc([N+](=O)[O-])cc1)N1CCN(Cc2cc(-c3ccccc3)cs2)CC1	280	10	1000	–	890
O=C(Oc1ccc([N+](=O)[O-])cc1)N1CCC(=C(c2ccccc2)c2ccccc2)CC1	3500	1390	1300	3	–
COc1cccc(C(O)(c2cccc(OC)c2)C2CCN(C(=O)Oc3ccc([N+](=O)[O-])cc3)CC2)c1	5830	560	460	10	–
O=C(Oc1ccc([N+](=O)[O-])cc1)N1CCN(Cc2ccc(-c3ccccc3)o2)CC1	20	90	220	–	250
O=C(Oc1ccc([N+](=O)[O-])cc1)N1CCN(Cc2ccc3ccccc3n2)CC1	1040	80	490	–	910
COc1cc(OCc2ccccc2)ccc1CN1CCN(C(=O)Oc2ccc([N+](=O)[O-])cc2)CC1	930	90	310	–	420
O=C(Oc1ccc([N+](=O)[O-])cc1)N1CCN(Cc2ccc3ccccc3c2)CC1	380	70	150	–	1100
O=C(Oc1ccc([N+](=O)[O-])cc1)N1CCN(Cc2ccc(-c3ccccc3)cc2)CC1	4600	15	1650	–	4270
COc1ccccc1C(O)(c1ccccc1OC)C1CCN(C(=O)Oc2ccc([N+](=O)[O-])cc2)CC1	15100	510	1100	–	–
COc1ccc(C(O)(c2ccc(OC)c(OC)c2)C2CCN(C(=O)Oc3ccc([N+](=O)[O-])cc3)CC2)cc1OC	> 50000	1300	6960	–	–
O=C(Oc1ccc([N+](=O)[O-])cc1)N1CCC(C(O)(c2ccc3c(c2)OCO3)c2ccc3c(c2)OCO3)CC1	–	–	3270	–	–
COc1ccc(CN2CCN(C(=O)Oc3ccc([N+](=O)[O-])cc3)CC2)cc1	1050	1530	1270	–	480
COc1ccc(C(O)(c2ccc(OC)cc2)C2CCN(C(=O)Oc3ccc([N+](=O)[O-])cc3)C2)cc1 (stereo not given)	> 50000	> 50000	> 50000	–	–
O=C(Oc1ccc([N+](=O)[O-])cc1)N1CCN(Cc2ccccc2-c2ccccc2)CC1	3570	670	2860	–	330
O=C(Oc1ccc([N+](=O)[O-])cc1)N1CCN(Cc2ccccc2)CC1	930	900	740	–	610
